Assay [1] is described as follows: Her2 expression decrease, cell viability multiplex – SKBR3 breast tumor cells, AlphaScreen, ATP viability, primary screen (AID 461;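 active means Her2 level under about 52% in both replicate screens, with viability over 70% of control, limit read from the data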;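 on Her2 level: lower value means less Her2 protein in the cells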;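 on viability: percent of carrier control wells set as 100% viability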). As to conditions: SKBR3 Her2 protein level, 18-24 h, measured here: SKBR3 viability, ATP luminescence, at 10 µM. A general note: In Alpha technology, singlet oxygen from a donor bead excites a nearby acceptor bead.
The target of assay [2] is Receptor tyrosine-protein kinase erbB-2 (Homo sapiens) (UniProt P04626). The assay is described as above. To be noted: 18-24 h, at 10 µM, stronger effect = lower value.
Assay [3] can be described thus: reduced viability of SK-BR-3 breast cancer cells – cell-based, 24 h, human, pilot screen (AID 572;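 active means viability at or below 10% of carrier control in both of two separate runs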;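 further: compound exposure lasted between 18 and 24 h rather than exactly 24 h; 100% = carrier-treated control wells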). As to conditions: SK-BR-3 viability, CellTiter-Glo luminescence, at 10 µM, stronger effect = lower value. Background: Cellular ATP, detected with luciferase, serves as a proxy for viable cell number.
A short description of assay [4]: HUVEC growth inhibition – cell-based, human, primary screen (AID 575;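 active means viability at or below 30% in both replicate assays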;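 further: 100% = median of untreated cell wells with 0.1% DMSO on each plate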). As to conditions: HUVEC proliferation, CellTiter-Glo luminescence, 72 h; at 10 µM; stronger effect = lower value. In short, it runs like this: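 Assay system: Primary human umbilical vein endothelial cells | Quantity: 1250 cells per well | Medium: Supplemented EBM, 2% fetal bovine serum | Detection: CellTiter-Glo luminescence measuring cellular ATP | Read-out: % viability vs DMSO wells | Plate: Collagen-coated 384-well format | Times: 72 h exposure, 37 °C, 5% CO2, 30 min RT equilibration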

Assay [5] can be described thus: H69AR cell proliferation blockers – human, duplicate replicates, primary screen (AID 580).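 Further: 100% = mean luminescence of untreated wells and 0% = no signal.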 To be noted: H69AR lung tumor cells viability, ATP luminescence, 72 h; at 10 µM; stronger effect = lower value.
The nature of assay [6]: MRP1 drug-resistance reversers in H69AR cells – cell-based, doxorubicin co-treatment, pilot screen (AID 601;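 active means viability loss from added drug above about 55%, and viability with drug at most 40%, in both replicates, limit read from the data, passing the limit was not always enough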). As to conditions: CellTiter-Glo, 72 h, at 10 µM; for differential viability (reversal): stronger effect = higher value.
A short description of assay [7]: yeast transport mutant growth inhibition pilot in 384-well plates, post-Golgi transport modulator project (AID 636; in the data active means inhibition above about 31%). To be noted: absorbance 615 nm, about 18 h, stronger effect = higher value.
Assay [8] can be described thus: growth suppression of yeast trafficking mutant, preliminary HTS, modulators of trafficking downstream of Golgi apparatus project, 1536-format plate, OD 615 nm (AID 637; in the data active means inhibition above about 30%). To be noted: yeast transport mutant growth, absorbance 615 nm, 18 h; stronger effect = higher value.
[9] abbreviates: H69AR cells + 2 uM doxorubicin, measured here: viability with 2 uM doxorubicin, stronger effect = lower value.
[10] abbreviates: H69AR cells, compound alone cytotoxicity.

SMILES strings stand for the structures. Active and inactive are the calls of the source.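 How the source made its calls, unless noted: active means viability at or under a set limit in both replicates, limit being median viability minus 3 SD (cut at about 48% in these data, passing the limit was not always enough); inconclusive means at or under the limit in just one replicate; inactive means at or above the limit in both replicates.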

Chain of Receptor tyrosine-protein kinase erbB-2 (Homo sapiens) (P04626 whole entry, looked up): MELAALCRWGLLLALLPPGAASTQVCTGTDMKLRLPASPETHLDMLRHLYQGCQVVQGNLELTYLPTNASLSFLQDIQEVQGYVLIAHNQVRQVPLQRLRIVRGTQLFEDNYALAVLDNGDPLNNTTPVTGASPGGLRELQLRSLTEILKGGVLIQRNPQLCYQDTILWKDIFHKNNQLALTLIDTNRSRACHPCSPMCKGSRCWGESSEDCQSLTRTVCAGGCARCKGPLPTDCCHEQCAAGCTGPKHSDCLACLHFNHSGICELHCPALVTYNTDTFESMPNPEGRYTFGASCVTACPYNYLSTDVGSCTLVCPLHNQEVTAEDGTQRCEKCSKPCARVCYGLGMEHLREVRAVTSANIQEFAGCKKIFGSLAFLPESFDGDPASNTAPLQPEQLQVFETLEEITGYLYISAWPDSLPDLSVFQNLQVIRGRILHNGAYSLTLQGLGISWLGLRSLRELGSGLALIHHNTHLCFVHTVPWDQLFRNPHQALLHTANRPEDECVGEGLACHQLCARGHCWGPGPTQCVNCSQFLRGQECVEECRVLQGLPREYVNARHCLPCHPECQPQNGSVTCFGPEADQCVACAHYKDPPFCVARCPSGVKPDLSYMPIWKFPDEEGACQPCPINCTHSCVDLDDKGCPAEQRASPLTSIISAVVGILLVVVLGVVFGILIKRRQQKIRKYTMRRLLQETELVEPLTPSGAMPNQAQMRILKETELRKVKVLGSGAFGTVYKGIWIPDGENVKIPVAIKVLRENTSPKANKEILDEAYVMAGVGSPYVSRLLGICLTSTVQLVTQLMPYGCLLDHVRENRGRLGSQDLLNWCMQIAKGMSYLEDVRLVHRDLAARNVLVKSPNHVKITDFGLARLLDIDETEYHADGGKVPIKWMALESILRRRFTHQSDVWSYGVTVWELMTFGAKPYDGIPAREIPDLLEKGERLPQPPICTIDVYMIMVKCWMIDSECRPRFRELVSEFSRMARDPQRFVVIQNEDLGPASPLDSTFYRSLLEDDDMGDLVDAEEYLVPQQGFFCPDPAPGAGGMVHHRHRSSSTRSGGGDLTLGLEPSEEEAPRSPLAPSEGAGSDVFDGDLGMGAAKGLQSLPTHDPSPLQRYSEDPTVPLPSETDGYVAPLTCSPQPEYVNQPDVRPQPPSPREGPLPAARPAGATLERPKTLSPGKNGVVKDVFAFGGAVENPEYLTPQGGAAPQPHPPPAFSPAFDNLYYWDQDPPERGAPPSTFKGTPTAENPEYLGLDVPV

With `CCOC(=O)C1CCCN(C(=O)c2ccc(CS(=O)(=O)Cc3ccccc3C)o2)C1` (stereo not given), the viability in assay [1] is 94.5%; in assay [3] it was 94.5% (inactive); in assay [4], 84.4% (inactive); in assay [5] it was 96.2% (inactive); in assay [6] (setting [9]) it was 86.3%; in assay [6] (setting [10]), 96.2%. In addition, the Her2 level in assay [2] is 97.5% (inactive). Further, in assay [6] (H69AR cells + 2 uM doxorubicin), the differential viability (reversal) is 9.89% (inactive). Besides, the values for the inhibition in assay [7] and in assay [8] were -0.39% (inactive) and -8.23% (inactive), respectively.
On to `OCCn1c(-c2ccc3c(c2)OCO3)csc1=Nc1ccccc1`, for which the viability was 97% in assay [1]; 97% (inactive) in assay [3]; 51.4% (inactive) in assay [4]; 88.7% (inactive) in assay [5]; 91.2% in assay [6] (setting [9]); 88.7% in assay [6] (setting [10]). Further, the Her2 level in assay [2] is 71.5% (inactive). In addition, the differential viability (reversal) in assay [6] (H69AR cells + 2 uM doxorubicin) is -2.46% (inactive). The inhibition is -4.4% (inactive) in assay [7] and 5.9% (inactive) in assay [8].
On to `O=C(Cn1nnc2ccccc2c1=O)NC1CCCc2ccccc21` (stereo not given), for which the viability in assay [1] was 77%; in assay [3], 77% (inactive); in assay [4] it was 101% (inactive); in assay [5], 103% (inactive); in assay [6] (setting [9]), 95.4%; in assay [6] (setting [10]), 103%. Moreover, the Her2 level in assay [2] is 97.5% (inactive). Also, the differential viability (reversal) in assay [6] (H69AR cells + 2 uM doxorubicin) is 7.25% (inactive). For the same molecule, the inhibition in assay [7] was -2.67% (inactive); in assay [8] it was 4.68% (inactive).
`Cc1cc(C)cc(NS(=O)(=O)c2ccc3[nH]c(=O)[nH]c3c2)c1`: the viability in assay [1] is 108%; in assay [3], 108% (inactive); in assay [4], 90.1% (inactive); in assay [5], 85.5% (inactive); in assay [6] (setting [9]) it was 86%; in assay [6] (setting [10]), 85.5%. The Her2 level in assay [2] is 89% (inactive). In addition, the differential viability (reversal) in assay [6] (H69AR cells + 2 uM doxorubicin) is -0.57% (inactive). The results for the inhibition in assay [7] and in assay [8] were -2.21% (inactive) and -4.5% (inactive), respectively.
`O=S(=O)(c1ccc2ccccc2c1)N1CCCCC1`: the viability in assay [1] was 102%; in assay [3] it was 102% (inactive); in assay [4], 78% (inactive); in assay [5] it was 80.8% (inactive); in assay [6] (setting [9]), 75.1%; in assay [6] (setting [10]), 80.8%. The Her2 level in assay [2] is 82.5% (inactive). For the same molecule, in assay [6] (H69AR cells + 2 uM doxorubicin), the differential viability (reversal) is 5.72% (inactive). For the same molecule, the inhibition in assay [7] was -1.95% (inactive); in assay [8] it was -8.67% (inactive).
In the case of `CCCC(C(=O)NCc1ccco1)N(C(=O)CNS(=O)(=O)c1ccc(Cl)cc1)C1CCCC1` (stereo not given), the viability in assay [1] was 122%; in assay [3], 122% (inactive); in assay [4], 74.1% (inactive); in assay [5], 82.7% (inactive); in assay [6] (setting [9]), 86.8%; in assay [6] (setting [10]), 82.7%. Besides, in assay [2], the Her2 level was 91% (inactive). In addition, the differential viability (reversal) in assay [6] (H69AR cells + 2 uM doxorubicin) was -4.13% (inactive). Also, the inhibition in assay [7] is -0.13% (inactive); in assay [8] it was 3.55% (inactive).
As for `Cc1cc(NC(=O)c2ccc3c(c2)C(=O)N(Cc2cccnc2)C3=O)no1`, the viability was 96.5% in assay [1]; 96.5% (inactive) in assay [3]; 106% (inactive) in assay [4]; 102% (inactive) in assay [5]; 102% in assay [6] (setting [9]); 102% in assay [6] (setting [10]). In assay [2], the Her2 level is 110% (inactive). Also, the differential viability (reversal) in assay [6] (H69AR cells + 2 uM doxorubicin) was 0.045% (inactive). For the same molecule, the inhibition in assay [7] is -1.07% (inactive); in assay [8], 12.5% (inactive).
Turning to `N#CC1=C(N)SC(N)=C(C#N)C1CCc1ccccc1`, the viability is 79.5% in assay [1]; 79.5% (inactive) in assay [3]; 44.8% (inactive) in assay [4]; 23.3% (active) in assay [5]; 31.9% in assay [6] (setting [9]); 23.3% in assay [6] (setting [10]). Besides, in assay [2], the Her2 level is 77.5% (inactive). Also, the differential viability (reversal) in assay [6] (H69AR cells + 2 uM doxorubicin) was -8.65% (inactive). In addition, the inhibition in assay [7] is -2.11% (inactive); in assay [8], -0.36% (inactive).
Consider `COc1ccc(-c2nnc3sc(-c4c(OC)cccc4OC)nn23)cc1`, for which the viability in assay [1] is 105%; in assay [3], 105% (inactive); in assay [4], 62.6% (inactive); in assay [5], 75.9% (inactive); in assay [6] (setting [9]), 83.2%; in assay [6] (setting [10]), 75.9%. In addition, the Her2 level in assay [2] was 93.5% (inactive). In addition, in assay [6] (H69AR cells + 2 uM doxorubicin), the differential viability (reversal) was -7.34% (inactive). In addition, the inhibition in assay [7] is -5.13% (inactive); in assay [8], -7.58% (inactive).
For `CCn1cc(C(=O)NCCCOC)c(=O)c2cc(S(=O)(=O)N(C)C3CCCCC3)ccc21`, the viability in assay [1] is 87%; in assay [3], 87% (inactive); in assay [4], 101% (inactive); in assay [5], 90.8% (inactive); in assay [6] (setting [9]), 104%; in assay [6] (setting [10]), 90.8%. Moreover, in assay [2], the Her2 level is 114% (inactive). Besides, the differential viability (reversal) in assay [6] (H69AR cells + 2 uM doxorubicin) was -13% (inactive). Besides, the inhibition was -0.9% (inactive) in assay [7] and -5.33% (inactive) in assay [8].
For the molecule `O=C(CSc1nnnn1C1CCCCC1)N1CCc2ccccc21`, the viability in assay [1] is 91%; in assay [3] it was 91% (inactive); in assay [4] it was 60.9% (inactive); in assay [5] it was 87.1% (inactive); in assay [6] (setting [9]) it was 90.2%; in assay [6] (setting [10]), 87.1%. Further, in assay [2], the Her2 level is 82.5% (inactive). The differential viability (reversal) in assay [6] (H69AR cells + 2 uM doxorubicin) was -3.15% (inactive). The inhibition in assay [7] is -3.87% (inactive); in assay [8] it was -2.79% (inactive).
Regarding `COc1cccc(C(=O)N2CCCC(c3nc(-c4cccs4)no3)C2)c1` (stereo not given), the viability in assay [1] was 98%; in assay [3] it was 98% (inactive); in assay [4], 93.4% (inactive); in assay [5], 95.5% (inactive); in assay [6] (setting [9]) it was 92.6%; in assay [6] (setting [10]), 95.5%. In addition, the Her2 level in assay [2] is 81.5% (inactive). Further, the differential viability (reversal) in assay [6] (H69AR cells + 2 uM doxorubicin) was 2.9% (inactive). Moreover, the values for the inhibition in assay [7] and in assay [8] were -7.43% (inactive) and 4.26% (inactive), respectively.
Take `COc1ccc2c(c1)OC(O)(C(F)F)CC2=O` (stereo not given): the viability was 116% in assay [1]; 116% (inactive) in assay [3]; 102% (inactive) in assay [4]; 93.5% (inactive) in assay [5]; 91.2% in assay [6] (setting [9]); 93.5% in assay [6] (setting [10]). For the same molecule, the Her2 level in assay [2] was 107% (inactive). In assay [6] (H69AR cells + 2 uM doxorubicin), the differential viability (reversal) is 2.35% (inactive). The inhibition was -1.04% (inactive) in assay [7] and -2% (inactive) in assay [8].
As for `CC(C)(O)C1=NOC(c2ccccc2)C1` (stereo not given), the viability in assay [1] was 98%; in assay [3] it was 98% (inactive); in assay [4], 76.2% (inactive); in assay [5] it was 71.1% (inactive); in assay [6] (setting [9]) it was 85.8%; in assay [6] (setting [10]), 71.1%. Further, in assay [2], the Her2 level was 108% (inactive). Also, the differential viability (reversal) in assay [6] (H69AR cells + 2 uM doxorubicin) is -14.7% (inactive). In addition, the figures for the inhibition in assay [7] and in assay [8] were -2.57% (inactive) and 1.31% (inactive), respectively.
In the case of `Cn1c(CNc2nc(-c3ccccc3)cs2)nnc1SCC(=O)N1CCc2ccccc21`, the viability in assay [1] is 96.5%; in assay [3], 96.5% (inactive); in assay [4], 81.8% (inactive); in assay [5], 93.3% (inactive); in assay [6] (setting [9]), 83.4%; in assay [6] (setting [10]), 93.3%. For the same molecule, the Her2 level in assay [2] is 97.5% (inactive). Further, in assay [6] (H69AR cells + 2 uM doxorubicin), the differential viability (reversal) is 9.91% (inactive). Moreover, the inhibition in assay [7] is -1.62% (inactive); in assay [8], 7.14% (inactive).
`CCSCCNC(=O)c1cc(-n2cnnc2)ccc1Cl`: the viability in assay [1] is 138%; in assay [3] it was 138% (inactive); in assay [4], 108% (inactive); in assay [5], 86.3% (inactive); in assay [6] (setting [9]) it was 85.9%; in assay [6] (setting [10]) it was 86.3%. In addition, in assay [2], the Her2 level was 106% (inactive). For the same molecule, the differential viability (reversal) in assay [6] (H69AR cells + 2 uM doxorubicin) is 0.415% (inactive). Besides, the inhibition in assay [7] was -3.47% (inactive); in assay [8] it was -1.48% (inactive).

The term viability denotes a read-out of living cells in per cent, often relative to untreated cells. In general, inhibition refers to the relative decrease from the control value, in per cent.

The record behind these values is PubChem BioAssay.
